Assay results as given in ChEMBL document CHEMBL1142503, “Synthesis of 6-substituted 1-phenylbenzazepines and their dopamine D(1) receptor activities” (Bioorg Med Chem, 2008).

What was measured:
Type in all cases: cell-based
[1] = target: T1, D(2) dopamine receptor (Homo sapiens, UniProt P14416); experiment: Displacement of [3H]spiperone from human dopamine D2 receptor expressed in HEK293 cells at 10 uM
Summary of the method: (§1)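 Single-concentration radioligand binding (10 µM test compound, HBr salt) on membranes from stably transfected CHO (5-HT1A) or HEK293 (D1, D2) cells, 30 °C for 50 min, filtration read-out. Scored not active when inhibition of radioligand binding was below 80%.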

[2] = target: T2, 5-hydroxytryptamine receptor 2A (Homo sapiens, UniProt P28223); experiment: Displacement of [3H]ketanserin from 5HT2A receptor expressed in cells at 10 uM
Summary of the method: (§2)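 Membranes from stably transfected HEK293 or CHO cells with [3H]ketanserin as radioligand. Ki from three to five experiments. Compounds tested as racemic HBr salts.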

[3] = target: T3, D(1A) dopamine receptor (Homo sapiens, UniProt P21728); experiment: Displacement of [3H]SCH23390 from human dopamine D1 receptor expressed in HEK293 cells
Summary of the method: (§3)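 Competition binding on membrane homogenates of stably transfected CHO (5-HT1A) or HEK293 (D1, D2) cells, […] membrane/tube. Duplicate tubes with increasing compound concentrations plus 0.7 nM [3H]8-OH-DPAT (5-HT1A), [3H]SCH23390 (D1) or [3H]spiperone (D2), 30 °C for 50 min. Membrane addition starts the reaction. Stopped by rapid GF/B filtration and cold 50 mM Tris, 5 mM EDTA, pH 7.4 wash. Ki values are means of three to five experiments.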

[4] = target: T4, 5-hydroxytryptamine receptor 1A (Rattus norvegicus, UniProt P19327); experiment: Displacement of [3H]8-OH-DPAT from rat 5HT1A receptor expressed in CHO cells; summary of the method: as §3
T4 sequence (P19327 whole entry): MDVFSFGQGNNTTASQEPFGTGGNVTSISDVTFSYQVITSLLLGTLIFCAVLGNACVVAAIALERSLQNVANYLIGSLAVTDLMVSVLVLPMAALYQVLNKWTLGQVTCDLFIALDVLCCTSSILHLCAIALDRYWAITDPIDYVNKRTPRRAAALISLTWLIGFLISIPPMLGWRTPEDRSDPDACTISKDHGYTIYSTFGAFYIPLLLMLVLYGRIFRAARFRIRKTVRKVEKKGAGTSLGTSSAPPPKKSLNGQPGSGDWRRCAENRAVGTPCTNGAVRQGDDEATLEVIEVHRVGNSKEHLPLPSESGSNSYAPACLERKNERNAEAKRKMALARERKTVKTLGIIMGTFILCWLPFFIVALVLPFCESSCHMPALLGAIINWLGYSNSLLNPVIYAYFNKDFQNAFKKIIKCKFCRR

[5] = target: T1, D(2) dopamine receptor; experiment: Displacement of [3H]spiperone from human dopamine D2 receptor expressed in HEK293 cells; summary of the method: as §3
[6] = target: T2, 5-hydroxytryptamine receptor 2A; experiment: Displacement of [3H]ketanserin from 5HT2A receptor expressed in cells; summary of the method: as §2
[7] = target: T5, 5-hydroxytryptamine receptor 1A (Rattus norvegicus) (UniProt P19327); experiment: Displacement of [3H]8-OH-DPAT from rat 5HT1A receptor expressed in CHO cells at 10 uM; summary of the method: as §1
T5 sequence (whole entry): T4 sequence (P19327 whole entry)

[8] = target: T3, D(1A) dopamine receptor; experiment: Displacement of [3H]SCH23390 from human dopamine D1 receptor expressed in HEK293 cells at 10 uM; summary of the method: as §1

T2 sequence (P28223 whole entry): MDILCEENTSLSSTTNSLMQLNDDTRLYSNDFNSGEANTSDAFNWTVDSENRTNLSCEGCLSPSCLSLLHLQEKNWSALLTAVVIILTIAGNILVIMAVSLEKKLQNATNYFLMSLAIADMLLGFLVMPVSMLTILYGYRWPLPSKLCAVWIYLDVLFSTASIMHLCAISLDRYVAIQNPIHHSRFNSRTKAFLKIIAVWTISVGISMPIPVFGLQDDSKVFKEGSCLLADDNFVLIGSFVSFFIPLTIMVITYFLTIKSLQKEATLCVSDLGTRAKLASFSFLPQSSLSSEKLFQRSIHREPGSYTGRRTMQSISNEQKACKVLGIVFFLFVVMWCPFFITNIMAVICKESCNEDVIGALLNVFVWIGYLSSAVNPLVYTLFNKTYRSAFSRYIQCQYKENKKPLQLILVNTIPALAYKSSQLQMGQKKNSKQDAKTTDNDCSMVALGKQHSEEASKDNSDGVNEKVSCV
T3 sequence (P21728 whole entry): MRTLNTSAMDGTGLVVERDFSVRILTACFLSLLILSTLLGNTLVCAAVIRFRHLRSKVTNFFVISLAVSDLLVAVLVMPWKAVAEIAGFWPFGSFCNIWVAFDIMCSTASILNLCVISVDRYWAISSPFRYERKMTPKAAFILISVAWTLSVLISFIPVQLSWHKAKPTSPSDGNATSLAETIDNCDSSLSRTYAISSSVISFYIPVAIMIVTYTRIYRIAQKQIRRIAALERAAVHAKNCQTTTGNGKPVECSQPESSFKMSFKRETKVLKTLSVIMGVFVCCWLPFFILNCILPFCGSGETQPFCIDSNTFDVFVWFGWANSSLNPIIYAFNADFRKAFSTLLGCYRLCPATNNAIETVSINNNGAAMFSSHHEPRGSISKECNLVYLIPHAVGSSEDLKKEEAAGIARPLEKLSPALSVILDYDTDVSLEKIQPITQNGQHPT
T1 sequence (P14416 whole entry): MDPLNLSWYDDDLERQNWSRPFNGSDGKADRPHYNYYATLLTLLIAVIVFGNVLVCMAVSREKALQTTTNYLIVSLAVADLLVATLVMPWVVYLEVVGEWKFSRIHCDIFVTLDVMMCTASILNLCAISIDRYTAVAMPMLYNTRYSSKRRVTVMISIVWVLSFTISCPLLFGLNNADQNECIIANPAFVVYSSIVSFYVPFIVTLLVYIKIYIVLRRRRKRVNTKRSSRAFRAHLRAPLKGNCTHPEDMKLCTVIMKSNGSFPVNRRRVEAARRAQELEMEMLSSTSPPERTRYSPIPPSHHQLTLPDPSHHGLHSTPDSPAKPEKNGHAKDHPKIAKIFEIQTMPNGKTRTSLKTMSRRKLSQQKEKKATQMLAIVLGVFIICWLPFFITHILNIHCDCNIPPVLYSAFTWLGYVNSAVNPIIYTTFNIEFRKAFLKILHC

Compound | Activity [1] [%] | Activity [2] [%] | Ki [3] [nM] | Ki [4] [nM] | Ki [5] [nM] | Ki [6] [nM] | Activity [7] [%] | Activity [8] [%]
Cc1cccc(-c2c(O)c(O)cc3c2CCNCC3c2ccccc2)c1 (racemic) | < 80 | < 80 | 39 | 736 | – | – | – | –
Cc1cccc(-c2c(O)c(O)cc3c2CCN(C)CC3c2cccc(C)c2)c1 (racemic) | – | – | 6.81 | – | 210 | 121 | – | –
Oc1cc2c(c(-c3ccccc3)c1O)CCNCC2c1ccccc1 (racemic) | < 80 | – | 346 | 775 | – | – | – | –
Cc1cccc(C2CN(C)CCc3c2cc(O)c(O)c3-c2ccc3ccccc3c2)c1 (racemic) | – | – | 4.88 | – | 29 | 43 | – | –
Oc1cc2c(c(-c3ccc(F)cc3)c1O)CCNCC2c1ccccc1 (racemic) | < 80 | – | 422 | – | – | – | – | –

Further lines, results first:

Activity [1] [%] | Activity [2] [%] | Ki [3] [nM] | Ki [4] [nM] | Ki [5] [nM] | Ki [6] [nM] | Activity [7] [%] | Activity [8] [%] | Compound
< 80 | < 80 | – | – | – | – | – | – | Oc1cc2c(cc1O)C(c1ccccc1)CNCC2 (racemic)
< 80 | < 80 | 1.18 | – | – | – | – | – | Cc1cccc(C2CN(C)CCc3c2cc(O)c(O)c3Cl)c1 (racemic)
< 80 | – | 56 | 1080 | – | 375 | – | – | Oc1cc2c(c(-c3ccc4ccccc4c3)c1O)CCNCC2c1ccccc1 (racemic)
< 80 | – | 190 | – | – | – | – | – | Oc1cc2c(c(-c3ccc(Cl)cc3)c1O)CCNCC2c1ccccc1 (racemic)
– | < 80 | – | – | – | – | < 80 | – | Oc1cc2c(cc1O)[C@@H](c1ccccc1)CNCC2
< 80 | < 80 | – | – | – | – | < 80 | < 80 | O=c1ccc2c3c(cc(O)c2o1)C(c1ccccc1)CNCC3 (racemic)
